EBI2 block = EBI2 (human) antagonism | P32249 | EBI2 beta-arrestin recruitment, luminescence, 7a,25-OHC stimulated | inhibition, % at 5 µM | hit rate 0.81% among 360,000 | AID 651636; in the data active = inhibition above about 38%;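 also: enzyme fragment complementation signal reports receptor beta-arrestin coupling in cells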
Target sequence (P32249 whole entry, looked up, the tested form may be a part): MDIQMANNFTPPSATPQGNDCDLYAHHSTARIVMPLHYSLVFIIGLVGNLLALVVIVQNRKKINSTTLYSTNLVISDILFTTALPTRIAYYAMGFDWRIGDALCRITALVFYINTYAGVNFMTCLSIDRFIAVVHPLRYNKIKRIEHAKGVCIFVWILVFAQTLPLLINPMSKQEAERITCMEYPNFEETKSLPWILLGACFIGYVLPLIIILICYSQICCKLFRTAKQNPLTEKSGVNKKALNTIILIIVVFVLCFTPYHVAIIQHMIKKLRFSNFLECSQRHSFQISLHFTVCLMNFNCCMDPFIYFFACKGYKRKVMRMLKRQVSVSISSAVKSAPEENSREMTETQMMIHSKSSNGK
APJ ag = agonists of human APJ apelin receptor. P35414. CHO-K1 APJ PathHunter beta-arrestin, luminescence; 0% DMSO wells, 100% apelin. activation, % at 20 µM. hit rate 0.11% among 330,000;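 active = activation more than six SD over the plate average, tested at 20 µM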
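Test system: CHO-K1 APJ beta-arrestin complementation cell line. Amount: cell density 1000 per well. Controls: DMSO negative, 10 nM Apelin-13 positive. Signal: luminescent beta-gal fragment complementation, chemiluminescent substrate. Read-out basis: agonist-driven arrestin binding to APJ. Timing: compound stimulation 90 min at 25 °C, detection 60 min.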
B2AR ag = human beta-2 adrenergic receptor agonism by FAP; hit rate 0.43% among 340,000; response, % (test concentration not listed); AID 504454; Am2.2-beta2AR cells, FAP receptor internalization, flow cytometry; P07550;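 active = response above a set limit, near 3 SD of response in nonfluorescent compounds, cut at about 42% in these data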
CCR6 antagonist = blocks CCL20-driven beta-arrestin recruitment at human CCR6; P51684; CHO-K1 CCR6 PathHunter beta-arrestin, luminescence, CCL20-stimulated; inhibition, % at 20 µM; hit rate 0.49% among 340,000;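 active = compounds whose inhibition of the agonist-driven luminescence signal at 20 µM reaches about 50%, limit read from the data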;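 also: cells stimulated with CCL20 at 14 nM final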
CXCR6 block = inhibitors of human CXCR6 receptor; hit rate 0.36% among 360,000; inhibition, % at 20 µM; CHO-K1 PathHunter CXCR6 beta-arrestin, luminescence; in the data active = inhibition above about 34%, passing the limit was not always enough;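 also: antagonist mode with CXCL16 agonist at 10 nM final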
Target sequence (O00574 whole entry, looked up): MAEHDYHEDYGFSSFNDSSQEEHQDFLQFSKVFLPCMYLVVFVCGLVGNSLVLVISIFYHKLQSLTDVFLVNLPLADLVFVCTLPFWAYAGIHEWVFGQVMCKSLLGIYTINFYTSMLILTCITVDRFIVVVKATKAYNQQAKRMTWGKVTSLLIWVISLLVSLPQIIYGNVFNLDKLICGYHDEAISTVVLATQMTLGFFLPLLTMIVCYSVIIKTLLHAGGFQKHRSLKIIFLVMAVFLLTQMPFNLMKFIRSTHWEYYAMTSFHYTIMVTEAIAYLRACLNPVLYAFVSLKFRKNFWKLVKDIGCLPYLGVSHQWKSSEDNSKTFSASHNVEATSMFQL
APJ antag = APJ receptor antagonism; P35414; CHO-K1 APJ beta-arrestin complementation, luminescence; inhibition, % at 20 µM; hit rate 0.32% among 330,000; AID 2521;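 active = inhibition above about 40% at 20 µM, limit read from the data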;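 also: cells challenged with 10 nM apelin-13 agonist together with compound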
APJ ag confirm = confirmation of human APJ apelin receptor agonists. shares compounds with APJ ag. CHO-K1 APJ PathHunter beta-arrestin, luminescence. activation, % at 20 µM. hit rate 10% among 310;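 active = activation above 40%, taking the highest of four retests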
Each line names hits and unclear results; the compound was inactive in the other large screens (follow-up assays come after a bar, where shown). This is a sample that favours compounds with a hit; in the whole collection about 1.8% have one here.

O=C(NCCS(=O)(=O)N1CCN(c2ccccc2F)CC1)c1cc(=O)c2ccccc2o1	none
CCOc1ccc(NC(=O)COC(=O)CC2CC3CCC2C3)cc1 (configuration not stated)	none
CCOc1ccc2nc3cc(NCc4ccc(OC)cc4)ccc3c(N)c2c1	APJ ag 30 | APJ ag confirm inactive
CC1(C(=O)Nc2ccccc2)CCN1C(=O)CCc1ccc(Cl)cc1Cl (configuration not stated)	none (no result: APJ ag, B2AR ag, CCR6 antagonist, APJ antag)
CC(C)CN(C(=O)COC(=O)CCSc1ccc(Cl)cc1)c1c(N)n(Cc2ccccc2)c(=O)[nH]c1=O	none (no result: APJ ag, B2AR ag, CCR6 antagonist, APJ antag)
CSc1cccc(NC(=O)CCc2ccccc2)c1	none
COc1cccc(-n2cc(C(=O)NC(C)C)c3ccccc3c2=O)c1	none
O=C(/C=C/c1ccc(NC(=O)c2ccccc2-c2ccccc2C(=O)O)cc1)c1ccccc1	none
Nc1cc(Cl)cc2c1-c1ccc(Cl)cc1C2O (configuration not stated)	none (no result: APJ ag, APJ antag)
CSc1cccc(NC(=S)NC(=O)CCc2ccccc2)c1	APJ ag 43 | APJ ag confirm 51
Cc1ccc(NC(=O)CSc2ccccc2NC(=O)c2cccc(Cl)c2)cc1Cl	APJ ag 14 | APJ ag confirm inactive
O=C(COC(=O)COc1ccc2c(c1)CCC2)Nc1ccccc1C(F)(F)F	none
CCn1nc(NS(=O)(=O)c2ccccc2)c2cc3ccccc3nc21	none
CC1(OC(=O)C2CCCC2)C(=O)C=C2C=C(c3ccsc3)N(C3CCCC3)C=C2C1=O (configuration not stated)	APJ ag 104 | APJ ag confirm inactive
O=C(Nc1ccc(NC(=O)c2ccc([N+](=O)[O-])cc2[N+](=O)[O-])cc1)c1ccco1	APJ ag 11 | APJ ag confirm inactive
Cc1cccc(NC(=S)NC(=O)/C=C/c2ccccc2)n1	APJ ag 11 | APJ ag confirm inactive
Cc1ccc(-c2cc(C(=O)Nc3ccncc3)c3ccccc3n2)cc1	APJ ag 31 | APJ ag confirm inactive
O=c1oc2cc(OCc3ccc([N+](=O)[O-])cc3)ccc2c2c1CCCC2	APJ ag 62 | APJ ag confirm inactive
N/C(=N\OC(=O)c1ccc(Cl)c([N+](=O)[O-])c1)c1ccccn1	APJ ag 17 | APJ ag confirm inactive
COc1cccc(CN2C(=O)C(C)N(C(=O)c3ccccc3)c3ccccc32)c1 (configuration not stated)	none
C/C(COc1ccccc1)=N\NC(=O)c1nnn(-c2nonc2N)c1CSc1ccccc1	APJ ag 19 | APJ ag confirm inactive
CC(C)CN(Cc1cc(=O)oc2cc(-c3ccccc3)c(O)cc12)CC(C)C	APJ ag 19 | APJ ag confirm inactive
COc1ccccc1CNc1nc(NCc2ccc3occc3c2)c2sccc2n1	none (no result: APJ ag, B2AR ag, CCR6 antagonist, APJ antag)
CC(C)C[C@@H](C(=O)NC1CCN(Cc2ccccc2)CC1)N1C(=O)N2CCc3c([nH]c4ccccc34)[C@@]2(C)C1=O	APJ ag 24 | APJ ag confirm inactive
C#CCn1c2ccccc2c(=O)n1CCOc1ccccc1OC	none (no result: APJ ag, B2AR ag, CCR6 antagonist, CXCR6 block, APJ antag)
O=C(Nc1ccc(-c2nc3ccccc3o2)cc1)c1ccc(N2CCOCC2)c([N+](=O)[O-])c1	APJ ag 29 | APJ ag confirm inactive
Cc1ccc(CNC(=O)COC(=O)C2CCN(S(=O)(=O)c3cccs3)CC2)cc1	none
CCCOc1ccc(/C=C/C(=O)NC2CCCCC2)cc1	none
C[C@@H]1CN([C@@H](C)CO)C(=O)c2cc(Br)cnc2O[C@H]1CN(C)C(=O)Nc1ccccc1	none (no result: APJ ag, B2AR ag, CCR6 antagonist, APJ antag)
CC(C)C(=O)N1CCN(c2ccc(NC(=O)COc3ccccc3[N+](=O)[O-])cc2)CC1	APJ ag 16 | APJ ag confirm 54
O=C(Cn1ncc2c([nH]c3ccccc32)c1=O)Nc1ccc(CN2CCCCC2)cc1	APJ ag 91 | APJ ag confirm inactive
Cc1ccc(CCN=c2c([N+](=O)[O-])nn(-c3ccccc3)n2O)cc1	APJ ag 14 | APJ ag confirm inactive
N/C(=N\OC(=O)c1cccc(Br)c1)c1ccccn1	APJ ag 34 | APJ ag confirm inactive
COc1ccc(OC)c2sc(N(CCCN(C)C)C(=O)c3ccc(S(=O)(=O)N4CCc5ccccc5C4)cc3)nc12	APJ ag 45 (no result: EBI2 block, B2AR ag, CCR6 antagonist, CXCR6 block) | APJ ag confirm inactive
COc1cc(NS(=O)(=O)c2ccc(NC(C)=O)cc2)nc(OC)n1	none
Cc1nnc(N2C(=O)C(=O)/C(=C(\O)c3ccc4c(c3)CC(C)O4)C2c2ccccc2)s1 (configuration not stated)	none
O=C(NCCc1cn2ccccc2n1)c1cc(COc2ccc3ncccc3c2)on1	APJ ag 31 | APJ ag confirm inactive
CC(=O)C1=CCC(c2ccc(Cl)cc2)N(S(=O)(=O)c2ccccc2)C1 (configuration not stated)	none (no result: APJ ag, B2AR ag, CCR6 antagonist, APJ antag)
COc1cc(/C=N/Nc2nc(-c3ccc(S(=O)(=O)N(C)C)cc3)cs2)ccc1O	APJ ag 21 | APJ ag confirm inactive
O=C(CSc1nnc(-c2ccc(Cl)cc2)n1-c1ccc(Cl)cc1)N/N=C/c1ccco1	APJ ag 18 | APJ ag confirm inactive
C=CCNC(=O)c1cc(-c2ccccc2)sc1N	none (no result: APJ ag, B2AR ag, CCR6 antagonist, CXCR6 block, APJ antag)
COc1ccc(S(=O)(=O)N2CCCCC2)cc1NC(=O)CCCOc1ccc(C)cc1	none
CCN(CC)CC(=O)c1c(N)n(Cc2ccccc2)c(=O)n(C)c1=O	none
COC(=O)c1ccc2nc(C3CCCCC3)c(Cc3cccc(Cl)c3)n2c1	none (no result: APJ ag, B2AR ag, CCR6 antagonist, APJ antag)
CNc1c(NS(=O)(=O)c2ccc3c(c2)CCCC3)c(=O)oc2ccccc12	none
Cc1ccc(NC(=O)C2(C)CCN2C(=O)c2ccccc2CCc2ccccc2)cc1C (configuration not stated)	none (no result: APJ ag, B2AR ag, CCR6 antagonist, APJ antag)
CC(C)CNc1ncnc2c1ncn2[C@H]1CN(Cc2ccc(F)cc2)C[C@@H](CO)O1	none (no result: APJ ag, B2AR ag, CCR6 antagonist, APJ antag)
CC(C)c1ccc(NC(=O)COC(=O)[C@@H]2CCCN2C(=O)c2cccs2)cc1	none
COC(=O)Cn1cc(/C=C(/C#N)C(=O)N2CCOCC2)c2ccccc21	APJ ag 12 | APJ ag confirm inactive
Cc1cccc(NC(=O)COC(=O)CC2CCCC2)c1C	none
N=c1n(CC(=O)c2cccs2)c2ccccc2n1Cc1ccccc1	APJ ag 28 | APJ ag confirm inactive
CC1=C(C)/C(=N\OS(=O)(=O)c2ccccc2)C=CC1=O	APJ ag 41, CCR6 antagonist 87, CXCR6 block 51 | APJ ag confirm inactive

Compound activity as filed in PubChem BioAssay.
